# Results reported in ChEMBL document CHEMBL1122524, “Cyclopentenyluridine and cyclopentenylcytidine analogues as inhibitors of uridine-cytidine kinase” (J Med Chem, 1984).
# What was measured:
# [1] = tested on: L1210; assay: Compound was tested for its ability to inhibit L1210 cell growth after 72 hr at 1000 uM concentration; type: functional; settings: Mus musculus, L1210, 72 h
# Method in brief: (§1)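 L1210 cells are grown as stationary suspension cultures in Fishers medium with 10% heat-inactivated horse serum. Drug exposure is continuous for 72 h. Cell number is counted with a Coulter counter. Percent inhibition is calculated against untreated control cultures.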
# [2] = tested on: L1210; assay: Compound was tested for its ability to inhibit L1210 cell growth after 72 hr at 100 uM concentration; type: functional; settings: Mus musculus, L1210, 72 h; method in brief: as §1
# [3] = target: T1, Uridine-cytidine kinase 1 (Mus musculus) (UniProt P52623); assay: Inhibition of uridine kinase from L1210 cells was evaluated by measuring the retention of phosphorylated product on DE81 filter papers at 100 uM; type: functional, cell-based
# T1 sequence (whole entry): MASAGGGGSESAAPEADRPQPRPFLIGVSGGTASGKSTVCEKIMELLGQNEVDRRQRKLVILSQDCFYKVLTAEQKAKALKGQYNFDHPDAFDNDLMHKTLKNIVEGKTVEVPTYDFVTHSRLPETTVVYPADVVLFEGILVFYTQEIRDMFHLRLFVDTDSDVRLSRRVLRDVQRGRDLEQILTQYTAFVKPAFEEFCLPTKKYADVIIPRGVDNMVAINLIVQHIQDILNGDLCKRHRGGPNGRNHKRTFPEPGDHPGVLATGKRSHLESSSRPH
# [4] = target: T1, Uridine-cytidine kinase 1 (Mus musculus); assay: Inhibition of uridine kinase from L1210 cells was evaluated by measuring the retention of phosphorylated product on DE81 filter papers at 1000 uM; type: functional, cell-based
# [5] = tested on: L1210; assay: Compound was tested for its ability to inhibit L1210 cell growth after 72 hr at 500 uM concentration; type: functional; settings: Mus musculus, L1210, 72 h; method in brief: as §1
# [6] = tested on: L1210; assay: Compound was tested for its ability to inhibit L1210 cell growth after 72 hr at 0.03 uM concentration; type: functional; settings: Mus musculus, L1210, 72 h; method in brief: as §1
# [7] = target: T2, Uridine-cytidine kinase 1 (Mus musculus, UniProt P52623); assay: Binding affinity to uridine kinase from L1210. was determined from the dixon plot
# T2 sequence (P52623 whole entry): T1 sequence (whole entry)
# Method in brief: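 Uridine kinase from L1210 cells. Uridine is used at 10, 40 and 200 μM, with inhibitor at 1, 0.5, 0.2 and 0.1 mM. Ki is taken from Dixon plots.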
inhibition [3] [%],inhibition [4] [%],Ki [7] [µM],Compound,inhibition at 1000 µM [1] [%],inhibition at 100 µM [2] [%],inhibition at 500 µM [5] [%],inhibition at 0.03 µM [6] [%]
35,78,–,O=c1ccn([C@@H]2C=C(CO)[C@@H](O)[C@H]2O)c(=O)[nH]1,36,2,12,–
57,89,60,Nc1ccn([C@@H]2C=C(CO)[C@@H](O)[C@H]2O)c(=O)n1,99,99,96,58
